Measurements collected from several papers.
Protocols differ between the studies behind these lines.
Target: Casein kinase I isoform delta (CSNK1D, Homo sapiens, UniProt P48730)

| SMILES | effect on | method | concentration | remaining binding [%] |
| --- | --- | --- | --- | --- |
| CN(C)c1nccc(-c2cnn3ncccc23)n1 | binding |  | 1 µM | 62 |
| O=C(NCCCN1CCOCC1)c1ccc(Nc2ncc(Cl)c(-c3ccc(Cl)s3)n2)cc1 | binding | competition with immobilised ligand | 1 µM | 100 |
| CN(C)c1nccc(-c2cnc3ncccn23)n1 | binding |  | 1 µM | 57 |
| CN(C)CC#Cc1ccc(OCCCc2sc(N3CCc4cccc(C(=O)Nc5nc6ccccc6s5)c4C3)nc2C(=O)O)c(F)c1 | cell-free assay | competition with immobilised ligand | 1 µM | 95 |
| C=CC(=O)N1CCC(C(=O)NCC(=O)N2CCN(c3nc(-c4cnc(N)nc4C(F)F)nc(N4CCOCC4)n3)CC2)CC1 | binding | competition with immobilised ligand | 1 µM | 100 |
| CN(c1nccc(-c2cnn3ncccc23)n1)C1CC1 | binding |  | 1 µM | 100 |
| N#Cc1ccc(Nc2ccc3[nH]c(=O)[nH]c3c2)c(Cl)c1 | cell-free assay | competition with immobilised ligand | 1 µM | 100 |
| O=C(NCCCN1CCOCC1)c1ccc(Nc2nccc(-c3cc4ccccc4s3)n2)cc1 | binding | competition with immobilised ligand | 1 µM | 92 |
| C[C@H]1CCN(c2nccc(-c3cnn4ncccc34)n2)C1 | binding |  | 1 µM | 71 |
| CC(C)(C)c1ccc(-c2nc(CBr)nn2-c2cccc(O)c2)cc1 | cell-free assay | competition with immobilised ligand | 10 µM | 82 |
| O=C(c1ccc(Nc2ncc(Cl)c(-c3cc4ccccc4s3)n2)cc1)N1CCC(N2CCCC2)CC1 | binding | competition with immobilised ligand | 1 µM | 100 |
| COc1ncc2cc3ccccc3nc2c1C#N | cell-free assay | competition with immobilised ligand | 5 µM | 93 |
| CN(C(=O)c1ccccc1)c1cc(N(C)c2ccc3c(c2)CCc2ccc(C(=O)NCCN4CCOCC4)cc2C3=O)ccc1F | cell-free assay | competition with immobilised ligand | 1 µM | 100 |
| COc1cnc(Nc2cccc(S(N)(=O)=O)c2)nc1N1CCN(c2ccccc2)CC1 | binding | competition with immobilised ligand | 1 µM | 97 |
| CC1CCCN1c1nccc(-c2cnn3ncccc23)n1 (stereo not drawn) | binding |  | 1 µM | 100 |
| COc1ccc2c(c1)O[C@H](c1ccc(OC)c(OC)c1)C[C@@H]2NC(=O)C1(c2ccc3c(c2)OC(F)(F)O3)CC1 | cell-free assay | competition with immobilised ligand | 1 µM | 92 |
| c1cncc(-c2cccc(Nc3nccc(NC4CCCCC4)n3)c2)c1 | binding | competition with immobilised ligand | 10 µM | 55 |
| F[C@@H]1CCN(c2nccc(-c3cnn4ncccc34)n2)C1 | binding |  | 1 µM | 83 |
| CC(=O)C1=C(C)N(c2cccc(C(F)(F)F)c2)C(=O)N[C@@H]1c1ccc(C#N)nc1 | cell-free assay | competition with immobilised ligand | 1 µM | 100 |
| C[C@@H](c1ccc(-n2cnc3c(N)ncnc32)cc1)N1CCc2nn(C)c(Cc3ccccc3)c2C1=O | binding | competition with immobilised ligand | 0.1 µM | 76 |
| CNC(=O)Nc1ccc2c(c1)[C@@]1(CC2)OC(=O)N(CC(=O)N(Cc2ccc(F)cc2)[C@@H](C)C(F)(F)F)C1=O | cell-free assay | competition with immobilised ligand | 1 µM | 100 |
| O=C(NCC1CCOCC1)c1n[nH]cc1NC(=O)c1c(F)cccc1F | binding | competition with immobilised ligand | 1 µM | 77 |
| CNC(=O)Nc1ccc2c(c1)CC[C@@]21OC(=O)N(CC(=O)N(Cc2ccc(F)cc2)[C@@H](C)C(F)(F)F)C1=O | cell-free assay | competition with immobilised ligand | 1 µM | 99 |
| COC(=O)Nc1nc2ccc(C(=O)c3ccccc3)cc2[nH]1 | cell-free assay | competition with immobilised ligand | 10 µM | 36 |
